From article PMC11700703 (Nature cardiovascular research, 2024)
“Also recorded” adds a separate entry of the source.

Key:
[1] = biological target: cTnI binding to immune-captured ATP synthase (UniProt P19429+P31399); experiment: Inhibition of cTnI binding to ATP synthase by ELISA; assay type: rat heart mitochondria; recombinant human cTnI; conditions: P888 2μM
Procedure, shortened: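 ELISA on anti-ATP synthase antibody plates blocked with 2% BSA. Plates were co-incubated with solubilized rat heart mitochondria (4 μg) and recombinant human cTnI (2 μg) ± test peptide (2 μM). After washing, bound cTnI was detected with HRP anti-cTnI antibody (1:5000, 1 h), then TMB, stopped with 2N sulfuric acid; absorbance at 450 nm.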

[2] = system: mitochondria of rat hearts after myocardial IR; experiment: Rat in vivo LAD ligation IR: mitochondrial oxygen consumption after IR; conditions: 3mg/kg IP at reperfusion, 24 hours after reperfusion, n=15
[3] = system: F1FO-ATP synthase (ATPase activity); experiment: F1FO-ATPase activity assay; assay type: biochemical, rat; conditions: P888 (2μM) co-incubation with cTnI (2μg); n=3 independent experiments
Procedure, shortened: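 Rat heart mitochondria (4 μg, solubilized) were captured on anti-ATP synthase antibody plates and co-incubated with recombinant human cTnI (2 μg) ± test peptide (2 μM). Absorbance was read over 120 min. Oligomycin served as negative control. n=3 independent experiments, each in 3–4 replicates; two-way ANOVA with Sidak correction.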

Chain of cTnI binding to immune-captured ATP synthase (P19429 whole entry): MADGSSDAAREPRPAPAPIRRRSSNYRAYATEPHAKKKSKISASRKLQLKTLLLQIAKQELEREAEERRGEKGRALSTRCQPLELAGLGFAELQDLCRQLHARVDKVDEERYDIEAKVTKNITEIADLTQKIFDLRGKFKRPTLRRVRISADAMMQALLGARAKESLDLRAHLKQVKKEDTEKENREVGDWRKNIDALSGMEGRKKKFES
Chain of cTnI binding to immune-captured ATP synthase (P31399 2-161 limits assumed): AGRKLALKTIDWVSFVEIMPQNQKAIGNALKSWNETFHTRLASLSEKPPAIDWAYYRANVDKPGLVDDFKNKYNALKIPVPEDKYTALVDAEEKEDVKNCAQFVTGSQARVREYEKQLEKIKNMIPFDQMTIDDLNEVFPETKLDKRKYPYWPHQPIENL

A2GRKLALKTI11 [P888]
inhibition of cTnI binding to the immune-captured ATP synthase ([1]; cTnI (2μg), n=3): ~ 78%
inhibition of cTnI binding to ATP synthase ([1]; n=3, result in words): binding is inhibited in the presence of P888; also recorded: inhibited cTnI binding to ATP synthase
mitochondrial respiration after IR [2]: no significant effect of P888 on mitochondrial function
prevention of cTnI-induced increase in ATPase activity [3]: blocked the cTnI-induced increase in ATPase activity; also recorded: P888 co-incubation prevents this effect; also recorded: inhibited cTnI-induced increase in ATPase activity in vitro
